{
  "source": "ChEMBL document CHEMBL3526099",
  "about": "“Metabolism of triethylenetetramine and 1,12-diamino-3,6,9-triazadodecane by the spermidine/spermine-N(1)-acetyltransferase and thialysine acetyltransferase” (Drug Metab Dispos, 2013)",
  "key": {"[1]": {"biological_target": "T1, Thialysine N-epsilon-acetyltransferase (Homo sapiens, UniProt Q96F10)", "T1 sequence (Q96F10 whole entry)": "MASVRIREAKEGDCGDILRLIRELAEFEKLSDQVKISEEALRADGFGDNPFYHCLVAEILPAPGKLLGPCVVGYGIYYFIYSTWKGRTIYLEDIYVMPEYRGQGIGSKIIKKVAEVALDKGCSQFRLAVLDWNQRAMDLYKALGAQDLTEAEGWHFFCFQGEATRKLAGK", "test": "Drug level in human HepG2 cells assessed as SSAT2-mediated compound formation treated with TETA at 1 mM for 24 hrs", "assay_type": "ADME, cell-based", "details": "hepg2, 24 h, 1000 µM"}, "[2]": {"biological_target": "T2, Diamine acetyltransferase 1 (Homo sapiens, UniProt P21673)", "test": "Drug level in human HepG2 cells assessed as SSAT1-mediated compound formation treated with SpmTrien at 100 uM for 24 hrs", "assay_type": "ADME, cell-based", "details": "hepg2, 24 h"}, "[3]": {"biological_target": "T2, Diamine acetyltransferase 1", "test": "Drug metabolism in human HepG2 cells assessed as SSAT1-mediated (N1-acetyl)-1,12-diamino-3,6,9-triazadodecane formation at 100 uM for 24 hrs", "assay_type": "ADME, cell-based", "details": "hepg2, 24 h"}, "HepG2": {"test_system": "HepG2", "test": "Drug metabolism in human HepG2 cells at 100 uM for 24 hrs in presence of SSAT1 shRNA", "assay_type": "ADME, cell-based", "details": "hepg2, 24 h", "in_short": "(§1)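 HepG2 cells were transduced with control, SSAT1 or SSAT2 shRNA lentiviral particles and stable clones selected with puromycin (5 µg/ml) for one week. Cells were plated overnight, then incubated 24 h with 1 mM TETA or 100 µM SpmTrien. Intracellular metabolites were measured. Means ± SD, n=3.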"}, "[4]": {"test": "Drug metabolism in SSAT1-knockout mouse primary hepatocytes at 100 uM for 4 hrs", "assay_type": "ADME, cell-based, Hepatocyte", "in_short": "(§2)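 Hepatocytes from SSAT1-KO or wild-type mouse liver were isolated by collagenase perfusion and plated on collagen I in William's E with dexamethasone, FBS and insulin. They were reverse-transfected with control or SSAT2 siRNA (100 nM) for 2 d, then exposed to 1 mM TETA or 100 µM SpmTrien for 4 h. Intracellular metabolites were measured. Means ± SD, n=3.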"}, "[5]": {"biological_target": "T2, Diamine acetyltransferase 1", "test": "Drug metabolism in human HepG2 cells assessed as SSAT1-mediated (N1-acetyl)-spermidine formation at 100 uM for 24 hrs", "assay_type": "ADME, cell-based", "details": "hepg2, 24 h"}, "[6]": {"biological_target": "T3, Diamine acetyltransferase 1 (Mus musculus, UniProt P48026)", "T3 sequence (P48026 whole entry)": "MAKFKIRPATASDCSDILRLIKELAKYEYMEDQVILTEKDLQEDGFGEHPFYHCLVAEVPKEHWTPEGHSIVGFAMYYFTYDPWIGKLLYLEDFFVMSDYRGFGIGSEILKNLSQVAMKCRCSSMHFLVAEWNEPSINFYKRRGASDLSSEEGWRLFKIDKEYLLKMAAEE", "test": "Drug metabolism in mouse primary hepatocytes assessed as SSAT1-mediated (N1-acetyl)-1,12-diamino-3,6,9-triazadodecane formation at 100 uM for 4 hrs in presence of SSAT2 siRNA", "assay_type": "ADME, cell-based, Hepatocyte", "in_short": "as §2"}, "[7]": {"biological_target": "T2, Diamine acetyltransferase 1", "test": "Drug metabolism in human HepG2 cells assessed as SSAT1-mediated (N1-acetyl)-1,12-diamino-3,6,9-triazadodecane formation at 100 uM for 24 hrs in presence of SSAT2 shRNA", "assay_type": "ADME, cell-based", "details": "hepg2, 24 h", "in_short": "as §1"}, "[8]": {"biological_target": "T2, Diamine acetyltransferase 1", "test": "Drug metabolism in human HepG2 cells assessed as SSAT1-mediated (N1-acetyl)-spermine formation at 100 uM for 24 hrs", "assay_type": "ADME, cell-based", "details": "hepg2, 24 h"}, "[9]": {"biological_target": "T2, Diamine acetyltransferase 1", "test": "Activity of human recombinant SSAT1 assessed as compound formation treated with 1 mM SpmTrien for 50 mins by HPLC analysis", "assay_type": "ADME", "in_short": "(§3)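 SpmTrien (1 mM) incubated with 50-100 ng human recombinant enzyme for 10-50 min at 37 °C in 100 mM Tris-HCl pH 7.8 containing 1 mM acetyl-CoA and 1 mM DTT. The reaction was stopped with sulphosalicylic acid containing diaminoheptane as internal standard, and acetylated products were quantified by HPLC.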"}, "[10]": {"biological_target": "T2, Diamine acetyltransferase 1", "test": "Drug level in human HepG2 cells assessed as SSAT1-mediated compound formation treated with SpmTrien at 100 uM for 24 hrs in presence of SSAT2 shRNA", "assay_type": "ADME, cell-based", "details": "hepg2, 24 h", "in_short": "as §1"}, "[11]": {"biological_target": "T1, Thialysine N-epsilon-acetyltransferase", "test": "Activity of human recombinant SSAT2 assessed as compound formation treated with 1 mM SpmTrien for 50 mins by HPLC analysis", "assay_type": "ADME", "in_short": "as §3"}, "[12]": {"biological_target": "T2, Diamine acetyltransferase 1", "test": "Drug level in human HepG2 cells assessed as SSAT1-mediated compound formation treated with SpmTrien at 100 uM for 24 hrs pretreated with 50 uM DENSpm for 24 hrs", "assay_type": "ADME, cell-based", "details": "hepg2, 24 h", "in_short": "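HepG2 cells were pretreated for 24 h with 50 µM DENSpm or medium alone, washed, then incubated for 24 h with 1 mM TETA or 100 µM SpmTrien. Intracellular metabolites were measured from cell lysates. Means ± SD, n=3.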"}, "[13]": {"biological_target": "T3, Diamine acetyltransferase 1", "test": "Drug level in mouse primary hepatocytes assessed as SSAT1-mediated compound formation treated with 100 uM SpmTrien for 4 hrs in presence of SSAT2 siRNA", "assay_type": "ADME, cell-based, Hepatocyte", "in_short": "as §2"}, "[14]": {"biological_target": "T3, Diamine acetyltransferase 1", "test": "Drug level in mouse primary hepatocytes assessed as SSAT1-mediated compound formation per ug DNA treated with SpmTrien at 100 uM for 4 hrs"}, "[15]": {"biological_target": "T2, Diamine acetyltransferase 1", "test": "Drug level in human HepG2 cells assessed as SSAT1-mediated compound formation per ug DNA treated with Spm Trien at 100 uM for 24 hrs", "assay_type": "ADME, cell-based", "details": "hepg2, 24 h"}, "[16]": {"biological_target": "T2, Diamine acetyltransferase 1", "test": "Drug level in human HepG2 cells assessed as SSAT1-mediated compound formation treated with TETA at 1 mM for 24 hrs pretreated with 50 uM DENSpm for 24 hrs", "details": "hepg2, 24 h, 1000 µM"}, "[17]": {"biological_target": "Thialysine N-epsilon-acetyltransferase (Mus musculus, UniProt Q6P8J2)", "sequence (Q6P8J2 whole entry)": "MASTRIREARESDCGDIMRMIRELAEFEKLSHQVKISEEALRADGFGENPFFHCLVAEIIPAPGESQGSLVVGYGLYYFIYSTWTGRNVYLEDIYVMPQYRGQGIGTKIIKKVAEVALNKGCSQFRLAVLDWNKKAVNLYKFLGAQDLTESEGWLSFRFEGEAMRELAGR", "test": "Drug level in mouse primary hepatocytes assessed as SSAT2-mediated compound formation per ug DNA treated with TETA at 1 mM for 4 hrs", "details": "1000 µM"}, "[18]": {"biological_target": "T1, Thialysine N-epsilon-acetyltransferase", "test": "Drug level in human HepG2 cells assessed as SSAT2-mediated compound formation per ug DNA treated with TETA at 1 mM for 24 hrs", "assay_type": "ADME, cell-based", "details": "hepg2, 24 h, 1000 µM"}, "[19]": {"biological_target": "T1, Thialysine N-epsilon-acetyltransferase", "test": "Drug level in human HepG2 cells assessed as SSAT2-mediated compound formation treated with TETA at 1 mM for 24 hrs in presence of SSAT1 shRNA", "assay_type": "ADME, cell-based", "details": "hepg2, 24 h, 1000 µM", "in_short": "as §1"}},
  "data": [
    {"smiles": "CC(=O)NCCCNCCCCNCCCN", "values": [
      {"measurement": "Drug metabolism", "setting": "[1]", "result": "metabolite_detected"},
      {"measurement": "Drug metabolism", "setting": "[2]", "result": "metabolite_detected"}
    ]},
    {"smiles": "CC(=O)NCCCNCCCCN", "values": [
      {"measurement": "Drug metabolism", "setting": "[1]", "result": "metabolite_detected"},
      {"measurement": "Drug metabolism", "setting": "[2]", "result": "metabolite_detected"}
    ]},
    {"smiles": "NCCCNCCNCCNCCN", "values": [
      {"measurement": "Drug metabolism", "setting": "[3]", "result": "metabolite_detected"},
      {"measurement": "Drug metabolism", "setting": "HepG2", "result": "metabolite_not_detected"},
      {"measurement": "Drug metabolism", "setting": "[4]", "result": "metabolite_not_detected"},
      {"measurement": "Drug metabolism", "setting": "[5]", "result": "metabolite_detected"},
      {"measurement": "Drug metabolism", "setting": "[6]", "result": "metabolite_detected"},
      {"measurement": "Drug metabolism", "setting": "[7]", "result": "metabolite_detected"},
      {"measurement": "Drug metabolism", "setting": "[8]", "result": "metabolite_detected"}
    ]},
    {"smiles": "CC(=O)NCCNCCNCCNCCCN", "values": [
      {"measurement": "Drug metabolism", "setting": "[9]", "result": 12.8, "unit": "nmol"},
      {"measurement": "Drug metabolism", "setting": "[10]", "result": "metabolite_detected"},
      {"measurement": "Drug metabolism", "setting": "[2]", "result": "metabolite_detected"},
      {"measurement": "Drug metabolism", "setting": "[11]", "result": 0.65, "unit": "nmol"},
      {"measurement": "Drug metabolism", "setting": "[12]", "result": "metabolite_detected"},
      {"measurement": "Drug metabolism", "setting": "[13]", "result": "metabolite_detected"},
      {"measurement": "Drug metabolism", "setting": "[14]", "result": 3.4, "unit": "pmol/h"},
      {"measurement": "Drug metabolism", "setting": "[15]", "result": 0.8, "unit": "pmol/h"}
    ]},
    {"smiles": "CC(=O)NCCCNCCNCCNCCN", "values": [
      {"measurement": "Drug metabolism", "setting": "[9]", "result": 4.2, "unit": "nmol"},
      {"measurement": "Drug metabolism", "setting": "[11]", "result": 1.1, "unit": "nmol"},
      {"measurement": "Drug metabolism", "setting": "[12]", "result": "metabolite_detected"}
    ]},
    {"smiles": "CC(=O)NCCNCCNCCN", "values": [
      {"measurement": "Drug metabolism", "setting": "[1]", "result": "metabolite_detected"},
      {"measurement": "Drug metabolism", "setting": "[16]", "result": "metabolite_detected"},
      {"measurement": "Drug metabolism", "setting": "[17]", "result": 40, "unit": "pmol/h"},
      {"measurement": "Drug metabolism", "setting": "[18]", "result": 10, "unit": "pmol/h"},
      {"measurement": "Drug metabolism", "setting": "[19]", "result": "metabolite_detected"}
    ]}
  ]
}
